Data set [1] addresses T1, Voltage-gated L-type calcium channel (Homo sapiens, UniProt Q13936+Q13698+Q01668+O60840). Briefly: Inhibition of voltage-dependent L-type calcium channel in human SH-SY5Y cells assessed as protection against glutamate-induced excitotoxicity by measuring recovery of cell viability at 20 uM measured after 24 hrs by alamar blue-based fluorescence method relative to control. (Alamar Blue is a resazurin reagent that responds to reducing activity.)

The target of data set [2] is T1, Voltage-gated L-type calcium channel. Briefly: Inhibition of voltage-dependent L-type calcium channel in human U373MG cells assessed as protection against oxygen glucose deprivation/reperfusion-induced injury by measuring recovery of cell viability at 20 uM administered at onset of reperfusion period measured after 16 hrs by alamar blue assay relative to control. The data set is classed as cell-based. The method in brief:
(§1)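 U-373 MG astrocytoma cells seeded at 30000 cells/ml and grown 24 or 48 h (37 °C/5% CO2). OGD: 24 h at 37 °C in glucose-free DMEM pre-bubbled with 95% N2/5% CO2, in a sealed nitrogen-flushed chamber. Then 16 h reperfusion in normal medium; compounds added at reperfusion, diluted from DMSO stock (DMSO ≤0.1%). Viability by alamarBlue, 4 h at 37 °C, fluorescence ex 530–560/em 590 nm. Expressed as % recovery from injury, mean ± S.E. of ≥3 experiments in sixuplicate.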

The target is the same in data set [3]. Briefly: Inhibition of voltage-dependent L-type calcium channel in human SH-SY5Y cells assessed as protection against glutamate-induced excitotoxicity by measuring recovery of cell viability at 1 uM measured after 24 hrs by alamar blue-based fluorescence method relative to control.
Data set [4] has the same target. Briefly: Inhibition of voltage-dependent L-type calcium channel in human U373MG cells assessed as protection against oxygen glucose deprivation/reperfusion-induced injury by measuring recovery of cell viability at 1 uM administered at onset of reperfusion period measured after 16 hrs by alamar blue assay relative to control. The data set is classed as cell-based. The method in brief:
as §1

Data set [5] addresses T2, Voltage-gated L-type calcium channel (Rattus norvegicus, UniProt P22002+Q02485+P27732). As to the kind of experiment: Inhibition of voltage-dependent L-type calcium channel in Wistar rat brain slices assessed as protection against oxygen glucose deprivation/reperfusion-induced injury by measuring recovery of LDH release at 20 uM administered at onset of reperfusion period measured after 90 mins by spectrophotometric assay relative to control. To be noted: 1.5 h. Further details: scale not given: the % may be the effect or the level left. A general note: Release of lactate dehydrogenase indicates damage to the cell membrane.

Data set [6] addresses T2, Voltage-gated L-type calcium channel. As to the kind of experiment: Inhibition of voltage-dependent L-type calcium channel in Wistar rat brain slices assessed as protection against oxygen glucose deprivation/reperfusion-induced injury by measuring recovery of edema formation at 20 uM administered at onset of reperfusion period measured after 90 mins relative to control. Further details: scale not given: the % may be the effect or the level left. As to conditions: 1.5 h.

Data set [7] relates to Right cardiac atrium. Briefly: Negative chronotropic activity in guinea pig spontaneously beating right atrium assessed as decrease in atrial rate at 10^-5 M relative to control. The data set is classed as ADME, tissue-based, Cavia porcellus. As to conditions: 10 µM. Further details: scale not given: the % may be the effect or the level left.
The subject of data set [8] is Left cardiac atrium. As to the kind of experiment: Negative inotropic activity in guinea pig left atrium assessed as decrease in developed tension at 10^-6 M relative to control. In kind it is ADME, tissue-based, Cavia porcellus. On the set-up: scale not given: the % may be the effect or the level left. To be noted: 1 µM.
The subject of data set [9] is Aorta. Briefly: Inhibition of calcium-induced contraction in K+-depolarized guinea pig aortic strips at 10^-4 M relative to control. As to conditions: Cavia porcellus. In kind it is tissue-based.
Data set [10] can be described thus: Selectivity ratio of EC50 for negative chronotropic activity in guinea pig spontaneously beating right atrium to EC50 for negative inotropic activity in guinea pig left atrium. The data set is classed as ADME, tissue-based, Cavia porcellus.
Data set [11] has as its system Right cardiac atrium. As to the kind of experiment: Negative chronotropic activity in guinea pig spontaneously beating right atrium assessed as decrease in atrial rate. As to conditions: Cavia porcellus. In kind it is tissue-based.
For data set [12], the system named is Left cardiac atrium. Briefly: Negative inotropic activity in guinea pig left atrium assessed as decrease in developed tension at 0.001 to 100 uM relative to control. The data set is classed as ADME, tissue-based. As to conditions: Cavia porcellus.
Data set [13] has as its system Left cardiac atrium. Briefly: Negative inotropic activity in guinea pig left atrium assessed as decrease in developed tension at 5 x 10^-6 M relative to control. On the set-up: scale not given: the % may be the effect or the level left. The data set is classed as ADME, tissue-based, Cavia porcellus. As to conditions: 5 µM.
Data set [14] concerns Aorta. As to the kind of experiment: Inhibition of calcium-induced contraction in K+-depolarized guinea pig aortic strips at 5 x 10^-5 M relative to control. The data set is classed as tissue-based. To be noted: Cavia porcellus.
Data set [15] relates to Left cardiac atrium. Briefly: Negative inotropic activity in guinea pig left atrium assessed as decrease in developed tension at 10^-5 M relative to control. Further details: scale not given: the % may be the effect or the level left. To be noted: 10 µM.

Molecules are shown by their SMILES.

Take `COC(=O)C1=C(C)NC(C)=C(C(=O)OC)C1c1c(-c2cccc(OC)c2)nc2sccn12`: the Activity in data set [1], in data set [2], in data set [3] and in data set [4] was less than 5% throughout.

For the molecule `COC(=O)C1=C(C)NC(C)=C(C(=O)OC)C1c1c(-c2ccc(OC(F)(F)F)cc2)nc2sccn12`, the Activity is recorded as 37.7% in [1]; 93.8% in data set [5]; 54.2% in [2]; 37.4% in [3]; 52.3% in [4]; 93.8% in data set [6].

For the molecule `COC(=O)C1=C(C)NC(C)=C(C(=O)OC)C1c1c(-c2ccccc2)nc2scc(C)n12`, the Activity in [1] is 130%; in [5], 100.65%; in data set [2], less than 5%; in [3], 85.1%; in data set [4] it was less than 5%; in data set [6], 82.5%.

As to `CCOC(=O)C1=C(C)NC(C)=C(C(=O)OCC)C1c1c(-c2c(F)cccc2F)nc2sccn12`, the Activity was 27.7% in [1]; 35% in [7]; 33% in [8]; less than 5% in data set [2]; 19.5% in data set [3]; less than 5% in data set [4]. In addition, the inhibition (as a rule, how much of the control response was suppressed) at 100 µM in [9] was determined as 28%.

Take `COC(=O)C1=C(C)NC(C)=C(C(=O)OC)C1c1c(-c2ccc(C(F)(F)F)cc2)nc2sccn12`: the Activity in [1] is 36.6%; in [2], less than 5%; in data set [3], 17.5%; in [4], less than 5%.

In the case of `COC(=O)C1=C(C)NC(C)=C(C(=O)OC)C1c1c(-c2cc(OC)ccc2OC)nc2sccn12`, the Activity was determined as 99% in [1]; 83.9% in data set [5]; 96.7% in [2]; 51.9% in data set [3]; 82.9% in [4]; 77.6% in data set [6].

In the case of `CCOC(=O)C1=C(C)NC(C)=C(C(=O)OCC)C1c1c(-c2cc(OC)ccc2OC)nc2sccn12`, the Activity in data set [1] is reported as 67.4%; in data set [5] it was 87%; in data set [2] it was 65.7%; in data set [3], 42.8%; in data set [4], 36.6%; in data set [6] it was 75.8%.

As for `CCOC(=O)C1=C(C)NC(C)=C(C(=O)OCC)C1c1c(-c2ccc(F)cc2)nc2sc(Cl)cn12`, the Activity came out at 47.5% in data set [1]; 83% in data set [7]; 61.9% in data set [5]; 62% in [8]; 33.7% in data set [2]; 44.9% in data set [3]. Further, the Activity is 32.6% in data set [4] and less than 5% in [6]. Further, the Ratio EC50 in data set [10] was in the range of 25 to 56. The results for the EC50 in data set [11] and in data set [12] were 1730 nM and 49 nM, respectively. In addition, in data set [9], the inhibition at 100 µM is 3%.

For the molecule `C=CCOC(=O)C1=C(C)NC(C)=C(C(=O)OCC=C)C1c1c(-c2cc(OC)c([N+](=O)[O-])cc2OC)nc2sccn12`, the Activity is 52.3% in data set [1]; 92% in data set [7]; 51.2% in data set [5]; less than 5% in data set [2]; 40.6% in data set [3]; less than 5% in data set [4]. The Activity worked out at 82% in data set [6] and 96% in [13]. Moreover, in [10], the “Ratio EC50” value came to 95. For the same molecule, the results for the EC50 in data set [11] and in [12] were 2380 nM and 25 nM, respectively. Moreover, in [9], the inhibition at 100 µM is 15%.

With `COC(=O)C1=C(C)NC(C)=C(C(=O)OC)C1c1c(C(F)(F)F)nc2sccn12`, the Activity in [1] worked out at 84.5%; in [5] it was 79.2%; in data set [2], 86.7%; in data set [3], 44.1%; in data set [4], 73%; in data set [6], 105.4%.

`COC(=O)C1=C(C)NC(C)=C(C(=O)OC)C1c1c(C(F)(F)F)nc2sc(C)cn12`: the Activity in data set [1] is on record as 44.1%; in data set [5] it was 100.3%; in [2] it was less than 5%; in [3], 35.4%; in [4], less than 5%; in data set [6], 63.7%.

Take `CCOC(=O)C1=C(C)NC(C)=C(C(=O)OCC)C1c1c(-c2ccc(Cl)c([N+](=O)[O-])c2)nc2sc(C)cn12`: the Activity in data set [1] is listed as less than 5%; in [7] it was 50%; in data set [5], less than 5%; in data set [2] it was less than 5%; in data set [3] it was less than 5%; in [4], less than 5%. Also, the Activity is reported as less than 5% in data set [6] and 64% in [13]. Also, the Ratio EC50 in [10] lay in the range of 25 to 56. Moreover, the EC50 (in general, the concentration that produces a half-maximal response) in data set [11] turned out to be 8480 nM; in [12], 190 nM. For the same molecule, in data set [9], the inhibition at 100 µM came to 24%.

Take `CCOC(=O)C1=C(C)NC(C)=C(C(=O)OCC)C1c1c(-c2cc(OC)cc(OC)c2)nc2sc(Br)cn12`: the inhibition at 50 µM in [14] was determined as 7%. In addition, the Activity in data set [1] is recorded as 42.4%; in data set [7], 80%; in data set [5], 14.5%; in [8] it was 93%; in data set [2], 29.6%; in [3], 17.4%. For the same molecule, the Activity in data set [4] and in [6] was less than 5% in each case. The “Ratio EC50” value in [10] is recorded as less than 10. Moreover, the EC50 worked out at 640 nM in [11] and 25 nM in [12].

Turning to `COC(=O)C1=C(C)NC(C)=C(C(=O)OC)C1c1c(-c2cc(OC)ccc2OC)nc2sc(Cl)cn12`, the Activity in data set [1] is recorded as 108.4%; in data set [5], 81.3%; in [2] it was 99.6%; in data set [3], 42%; in data set [4], 78.8%; in [6] it was 91.8%.

Consider `CCOC(=O)C1=C(C)NC(C)=C(C(=O)OCC)C1c1c(-c2ccc(OC)c(OC)c2)nc2sc(Br)cn12`, for which the inhibition at 50 µM in data set [14] came to 5%. Further, the Activity in data set [1] is recorded as 33.4%; in [7], 90%; in [5] it was 57.8%; in [2] it was 55.1%; in data set [3], 18.2%; in data set [4], 9%. Also, the Activity is reported as 89.1% in data set [6] and 39% in [13]. The EC50 in data set [11] amounted to 310 nM.

In the case of `CCOC(=O)C1=C(C)NC(C)=C(C(=O)OCC)C1c1c(-c2cc(OC)ccc2OC)nc2sc(C)cn12`, the Activity in data set [1] is less than 5%; in data set [7], 78%; in [2] it was less than 5%; in data set [3] it was less than 5%; in data set [4], less than 5%; in [15] it was 89%. Besides, in data set [10], the “Ratio EC50” value amounted to 20. Besides, the EC50 in [11] was 4810 nM; in data set [12] it was 250 nM. In addition, the inhibition at 100 µM in data set [9] was determined as 43%.

Regarding `COC(=O)C1=C(C)NC(C)=C(C(=O)OC)C1c1c(-c2c(OC)ccc(OC)c2[N+](=O)[O-])nc2sc(Cl)cn12`, the Activity in [1] is listed as 36.8%; in data set [2], less than 5%; in data set [3], 13.1%; in data set [4] it was less than 5%.

`COC(=O)C1=C(C)NC(C)=C(C(=O)OC)C1c1c(-c2cc(OC)c([N+](=O)[O-])cc2OC)nc2sccn12`: the Activity in data set [1] is 46.3%; in [2], less than 5%; in data set [3] it was 31.5%; in data set [4] it was less than 5%.

Regarding `COC(=O)C1=C(C)NC(C)=C(C(=O)OC)C1c1c(-c2ccccc2OC)nc2sccn12`, the Activity in data set [1], in data set [2], in data set [3] and in data set [4] was less than 5% in each case.

The record behind these values is ChEMBL document CHEMBL4385592, “4-Imidazo[2,1-b]thiazole-1,4-DHPs and neuroprotection: preliminary study in hits searching” (Eur J Med Chem, 2019).
